# The source made the active and inactive calls.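 Rule for the calls, unless noted: active = mean duplicate potentiation above the buffer control mean plus 5 SD of buffer wells; inactive = the rest.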
# Legend:
# [1] = thallium flux activation in parental CHO cells, counter-screen for KCNQ1 potentiator project (AID 493006;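 active = duplicate-averaged activation above buffer control mean plus 5 SD of those controls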); details: parental CHO-K1 cells, FluxOR thallium flux, at 10 µM; active compounds read high
# How it was run: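 Assay system: Untransfected host CHO-K1 cells with FluxOR thallium dye | Probe or stimulus: Potassium/thallium depolarization pulse | Schedule: Overnight 37 °C plating, 90 min RT dye, 20 min compound | Detection: Kinetic thallium-flux fluorescence | Read-out: Max-minus-min fluorescence over baseline, percent of buffer-to-R-L3 span | Benchmarks: Low control buffer, high control R-L3 activator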
# [2] = target: Potassium voltage-gated channel subfamily KQT member 1 (Homo sapiens) (UniProt P51787); test: KCNQ1 potassium channel potentiators, confirmation, FluxOR thallium flux, CHO cells, duplicates (AID 493007;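 active = potentiation averaged over duplicate wells exceeding buffer-only control mean by more than 3 SD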;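 for outcome: cells depolarized by a potassium plus thallium sulfate stimulus after compound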); details: KCNQ1 cell line, FluxOR thallium flux fluorescence, at 10 µM; active compounds read high, % of reference activator effect, buffer zero
# How it was run: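 Material: KCNQ1-expressing CHO cell line; Incubation: FluxOR dye loading 90 min, compound exposure 20 min, room temperature; Detection: FluxOR Tl+ flux fluorescence, 10 s baseline plus 110 s recording; Read-out: percent activation between buffer and R-L3 responses; Control set: buffer-only wells as 0% and R-L3 activator as 100%; Replication: duplicate wells per compound.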
# [3] = target: Potassium voltage-gated channel subfamily KQT member 2 (Rattus norvegicus) (UniProt O88943); test: rat KCNQ2 channel potentiation, selectivity assay for KCNQ1 potentiator project, KCNQ2-CHO-K1 cells (AID 493009); details: FluxOR thallium flux fluorescence, at 10 µM; active compounds read high, scaled: buffer 0, activator control 100;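 note: assay conditions were tuned for KCNQ1 rather than KCNQ2 modulators; signal is max minus min fluorescence divided by baseline after thallium stimulus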
# [4] = target: Potassium voltage-gated channel subfamily KQT member 1 (Homo sapiens) (UniProt P51787); test: KCNQ1 channel current potentiators, confirmation, orthogonal assay for KCNQ1 potentiator project, IonWorks patch clamp, KCNQ1-CHO cells (AID 493184;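 active = current rise at least 3 SD above the untreated control mean in each of two repeat wells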); details: automated patch clamp current, at 10 µM; active compounds read high
# How it was run: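 assay system = KCNQ1-expressing CHO cells | medium = external bath solution at pH 7.4 | probe or stimulus = 2,000 ms depolarization, -90 to +40 mV | compound dosing = 10 µM final, single point | measured by = automated voltage clamp, amphotericin B perforated patch | measure = percent current increase versus pre-compound level | replication = duplicates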
# Sequence of Potassium voltage-gated channel subfamily KQT member 1 (Homo sapiens) (P51787 whole entry, looked up): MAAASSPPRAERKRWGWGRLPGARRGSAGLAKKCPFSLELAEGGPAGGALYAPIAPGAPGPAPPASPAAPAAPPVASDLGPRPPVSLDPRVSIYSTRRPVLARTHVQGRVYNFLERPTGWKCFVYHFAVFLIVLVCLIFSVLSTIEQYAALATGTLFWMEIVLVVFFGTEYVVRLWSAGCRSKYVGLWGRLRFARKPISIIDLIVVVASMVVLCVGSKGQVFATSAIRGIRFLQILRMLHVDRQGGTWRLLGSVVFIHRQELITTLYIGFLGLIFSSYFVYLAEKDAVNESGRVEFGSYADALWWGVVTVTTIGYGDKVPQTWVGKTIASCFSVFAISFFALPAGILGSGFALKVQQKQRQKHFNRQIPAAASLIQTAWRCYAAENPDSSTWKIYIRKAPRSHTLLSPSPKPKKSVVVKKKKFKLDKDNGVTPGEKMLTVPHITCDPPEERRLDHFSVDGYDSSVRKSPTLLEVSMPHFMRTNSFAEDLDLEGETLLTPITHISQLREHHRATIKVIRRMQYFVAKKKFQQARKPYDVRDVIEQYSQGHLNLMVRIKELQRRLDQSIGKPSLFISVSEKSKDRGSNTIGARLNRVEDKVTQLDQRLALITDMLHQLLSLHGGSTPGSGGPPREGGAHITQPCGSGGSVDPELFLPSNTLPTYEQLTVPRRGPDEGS
# Sequence of Potassium voltage-gated channel subfamily KQT member 2 (Rattus norvegicus) (O88943 whole entry, looked up): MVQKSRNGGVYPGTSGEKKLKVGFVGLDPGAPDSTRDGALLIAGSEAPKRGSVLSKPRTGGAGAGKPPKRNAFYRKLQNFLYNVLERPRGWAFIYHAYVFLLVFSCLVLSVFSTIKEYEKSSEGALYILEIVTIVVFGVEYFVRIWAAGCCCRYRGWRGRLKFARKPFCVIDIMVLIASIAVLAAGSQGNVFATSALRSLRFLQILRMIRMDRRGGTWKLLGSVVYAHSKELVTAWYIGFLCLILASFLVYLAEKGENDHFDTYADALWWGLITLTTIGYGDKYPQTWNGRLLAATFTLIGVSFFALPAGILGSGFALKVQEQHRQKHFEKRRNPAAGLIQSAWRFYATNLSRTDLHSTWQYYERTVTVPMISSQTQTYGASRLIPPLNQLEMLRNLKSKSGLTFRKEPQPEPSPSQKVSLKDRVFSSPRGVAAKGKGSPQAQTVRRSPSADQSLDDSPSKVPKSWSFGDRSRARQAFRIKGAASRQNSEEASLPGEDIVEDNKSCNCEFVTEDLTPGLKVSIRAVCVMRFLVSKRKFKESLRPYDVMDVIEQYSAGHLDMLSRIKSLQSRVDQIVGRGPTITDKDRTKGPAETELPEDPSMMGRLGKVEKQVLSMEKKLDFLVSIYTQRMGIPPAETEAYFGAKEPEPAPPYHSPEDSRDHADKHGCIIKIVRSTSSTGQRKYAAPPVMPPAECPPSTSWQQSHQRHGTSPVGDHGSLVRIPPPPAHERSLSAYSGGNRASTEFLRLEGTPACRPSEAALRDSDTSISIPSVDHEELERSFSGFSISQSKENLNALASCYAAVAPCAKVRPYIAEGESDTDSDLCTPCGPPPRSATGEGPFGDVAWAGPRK
SMILES,activation [1],potentiation [2],potentiation [3],outcome [4],outcome [1],outcome [2],outcome [3]
S=c1[nH]c2ccc(Cl)cc2s1,614% (active),228% (active),526% (active),inactive,–,–,–
NNc1nc2ccc(Cl)cc2s1,–,–,–,inactive,inactive,inactive,inactive
COc1ccccc1NC(=O)CCN1CCN(c2ccc(Cl)cc2)CC1,–,–,–,inactive,inactive,inactive,inactive
COc1cc(CNCc2ccccn2)ccc1OCc1ccc(Cl)cc1,–,–,–,inactive,inactive,inactive,inactive
Nc1nc(NCc2ccco2)nc(NC2CCCCC2)c1[N+](=O)[O-],–,–,–,inactive,inactive,inactive,inactive
COc1cccc(C=O)c1OCCCOc1cccc2cccnc12,–,–,–,inactive,inactive,inactive,inactive
COc1cccc(/C=N/NC(=O)C(C)n2nc(C)c([N+](=O)[O-])c2C)c1O (stereo not drawn),–,–,–,inactive,inactive,inactive,inactive
CCOC(=O)c1ccc(NC(=S)N2CCSC2c2ccc(Br)cc2)cc1 (stereo not drawn),–,–,–,inactive,inactive,inactive,inactive
Cc1nnc(SCC(=O)N(Cc2ccccc2)C(C)C)n1-c1ccccc1,–,–,–,inactive,inactive,inactive,inactive
CC(C)(C)n1nnnc1C(c1cc2cc3c(cc2[nH]c1=O)OCCO3)N1CCSCC1 (stereo not drawn),–,–,–,inactive,inactive,inactive,inactive
CCOc1ccc2nc(/N=C/c3nc(-c4ccccc4)oc3O)sc2c1,150% (active),52.5% (active),190% (active),inactive,–,–,–
Fc1ccccc1Nc1nc(Cl)nc(Cl)n1,–,–,–,inactive,inactive,inactive,inactive
Cc1nonc1NC(=O)OC1CCCCC1,–,–,–,inactive,inactive,inactive,inactive
CCOc1ccccc1NC(=S)NC(=O)c1ccco1,172% (active),35% (active),184% (active),inactive,–,–,–
COc1ccccc1C(=O)Nc1ccnn1C1CCN(CCCC2CCCC2)CC1,–,–,–,inactive,inactive,inactive,inactive
CC(/C=C1\SC(=S)N(NS(=O)(=O)c2ccc(C)cc2)C1=O)=C\c1ccccc1,507% (active),424% (active),666% (active),inactive,–,–,–

SMILES,activation [1],potentiation [2],potentiation [3],outcome [4],outcome [1],outcome [2],outcome [3]
O=C(O)c1ccc2c(c1)C(=O)N(c1ccc(Cl)cn1)C2=O,–,–,–,inactive,inactive,inactive,inactive
S=c1[nH]cnc2scc(-c3ccc(Cl)cc3)c12,158% (active),47% (active),191% (active),inactive,–,–,–
CC(/C=C1\SC(=S)N(NS(=O)(=O)c2ccccc2)C1=O)=C\c1ccccc1,304% (active),157% (active),318% (active),inactive,–,–,–
Oc1ccc2ccccc2c1N=Nc1nccs1,328% (active),258% (active),426% (active),inactive,–,–,–
COc1cccc(C(=O)NNC(=O)C(=O)Nc2ccc(C)c(Cl)c2)c1,278% (active),99% (active),311% (active),inactive,–,–,–
Cc1ccc2cc(CN(C(=O)c3ccco3)c3ccccc3C)c(=O)[nH]c2c1,–,–,–,inactive,inactive,inactive,inactive
Cc1ccc(O)c(C(=O)CC(=O)c2ccc(Cl)cc2)c1,–,–,–,inactive,inactive,inactive,inactive
O=C(Oc1c(-c2ccco2)oc2ccccc2c1=O)c1cccnc1,–,39.5% (active),187% (active),inactive,inactive,–,–
COc1cccc(C=NCC(C)N=Cc2cccc(OC)c2O)c1O (stereo not drawn),–,–,–,inactive,inactive,inactive,inactive
Cc1cccc(C(=O)NC(=S)N2CCc3ccccc3C2)c1,197% (active),99% (active),256% (active),inactive,–,–,–
CCOC(=O)c1cccc(C(=O)Nc2nc3ccc(OC)cc3s2)n1,–,–,–,inactive,inactive,inactive,inactive
COc1ccc(C(=O)On2c(-c3ccc(Br)cc3)nc3ccccc3c2=O)cc1,–,–,–,inactive,inactive,inactive,inactive
CCc1nnc(NC(=O)CN2C(=O)c3ccccc3C2=O)s1,–,–,–,inactive,inactive,inactive,inactive
CCOc1ccccc1C1CC(=O)Nc2cc3c(cc21)OCCO3 (stereo not drawn),–,–,–,inactive,inactive,inactive,inactive
CCOC(=O)c1c(NS(C)(=O)=O)sc2c1CCC(C)C2 (stereo not drawn),173% (active),24.5% (active),190% (active),inactive,–,–,–
CCCCCC/C(C)=C1/SC(=S)NC1=O,752% (active),264% (active),612% (active),inactive,–,–,–
